# Activity calls are given as the source filed them. No cut-off for these calls is given here.
# Columns and labels:
# P2Y purinoceptor 1 [1] = biological target: T1, P2Y purinoceptor 1 (Homo sapiens, UniProt P47900); assay: Activation of human P2Y1 receptor expressed in human 1321N1 cells assessed as induction of calcium flux by FLIPR assay; type: functional, cell-based
# P2Y purinoceptor 1 [2] = biological target: T1, P2Y purinoceptor 1; assay: Activation of human P2Y1 receptor expressed in human 1321N1 cells assessed as induction of calcium flux by FLIPR assay relative to 2-MeSADP; type: functional, cell-based
# Method in brief: (§1)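 1321N1 human astrocytoma cells stably expressing hP2Y1, grown overnight at 37 °C, 5% CO2 (to ~80% confluency), loaded with calcium-4 dye plus probenecid (no wash), 1 h at rt. Compounds diluted in Hank's buffer pH 7.2, tested up to 10 μM; FLIPR-Tetra at rt, ex 485/em 525 nm, duplicates. Response is peak fluorescence minus pre-exposure basal.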
# P2Y purinoceptor 1 [3] = biological target: T1, P2Y purinoceptor 1; assay: Agonist activity at human P2Y1 receptor expressed in human 1321N1 cells by PLC assay; type: functional, cell-based
# Mus musculus [4] = assay: Cardioprotective effect in calsequestrin transgenic mouse model of severe cardiomyopathy and heart failure assessed as improvement of echocardiography-derived fractional shortening at 3.3 uM, sc administered per day via minipump measured after 28 days by transthoracic echocardiographic analysis; type: functional
# Method in brief: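 CSQ-overexpressing transgenic mice (lethal heart failure near 3 months); analogue dissolved at 3.3 μM in sterile saline/PBS pH 7.4 (200 μL pump load), sterile-filtered, infused subcutaneously by mini-osmotic pump at 6 μL/day for 28 days; vehicle-infused CSQ controls. Under 1% isoflurane, M-mode echocardiography gave LVEDD, LVESD and FS ((LVEDD-LVESD)/LVEDD), averaged over >3 cardiac cycles; one-way ANOVA with post-test.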
# Mus musculus [5] = assay: Cardioprotective effect in calsequestrin transgenic mouse model of heart failure assessed as increased shortening of heart septum and left ventricular free wall at 3.3 uM, sc administered per day via minipump measured after 28 days by transthoracic echocardiographic analysis; type: functional, organism-based
# Method in brief: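 Calsequestrin-overexpressing transgenic mice (hypertrophy, lethal heart failure near 3 months). Compound at 3.3 μM in sterile saline/PBS pH 7.4, filter-sterilized, infused subcutaneously via osmotic minipump at 6 μL/day for 28 days; saline-infused controls. Under 1% isoflurane, M-mode echocardiography gave LVEDD, LVESD and FS = (LVEDD−LVESD)/LVEDD, averaged over >3 cardiac cycles; mean ± SE, one-way ANOVA with post-test.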
# P2Y purinoceptor 1 [6] = biological target: T1, P2Y purinoceptor 1; assay: Activation of human P2Y1 receptor expressed in human 1321N1 cells assessed as induction of calcium flux up to 10 uM by FLIPR assay; type: functional, cell-based; method in brief: as §1
# 1321-N1 = assay: Induction of calcium flux in human 1321N1 cells at 10 uM by FLIPR assay; type: functional, cell-based
# T1 sequence (P47900 whole entry): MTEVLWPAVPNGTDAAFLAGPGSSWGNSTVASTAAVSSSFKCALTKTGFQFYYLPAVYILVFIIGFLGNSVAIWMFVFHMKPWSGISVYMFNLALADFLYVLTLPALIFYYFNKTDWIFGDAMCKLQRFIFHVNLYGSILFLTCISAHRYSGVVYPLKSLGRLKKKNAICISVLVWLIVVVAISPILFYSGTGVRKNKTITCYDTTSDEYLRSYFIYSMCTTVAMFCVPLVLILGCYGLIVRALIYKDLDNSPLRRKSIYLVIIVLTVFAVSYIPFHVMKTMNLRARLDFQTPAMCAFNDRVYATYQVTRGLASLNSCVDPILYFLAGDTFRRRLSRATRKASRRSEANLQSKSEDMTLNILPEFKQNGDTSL
Structure (SMILES),Activity (Mus musculus [4]) [%],Activity (P2Y purinoceptor 1 [6]),other results
Nc1nc(Cl)nc2c1ncn2[C@H]1[C@H](O)[C@H](O)[C@@]2(COP(=O)(O)O)C[C@H]12,15.47,–,EC50 (P2Y purinoceptor 1 [1]): 722 nM; %max (P2Y purinoceptor 1 [2]): 80%; EC50 (P2Y purinoceptor 1 [3]): 1890 nM
Nc1nc(Cl)nc2c1ncn2[C@H]1[C@H](O)[C@H](O)[C@@]2(CP(=O)(O)O)C[C@H]12,20.25,inactive,Activity (Mus musculus [5]): Active
Nc1nc(Cl)nc2c1ncn2[C@H]1[C@H](O)[C@H](O)[C@@]2(CCP(=O)(O)O)C[C@H]12,19.26,inactive,–
CP(=O)(O)C[C@]12C[C@@H]1[C@@H](n1cnc3c(N)nc(Cl)nc31)[C@H](O)[C@@H]2O,15,inactive,–
Nc1nc(Cl)nc2c1ncn2[C@H]1[C@H](O)[C@H](O)[C@@]2(/C=C/P(=O)(O)O)C[C@H]12,12.12,inactive,–
Nc1ncnc2c1ncn2[C@H]1[C@H](O)[C@H](O)[C@@]2(CCP(=O)(O)O)C[C@H]12,11.15,inactive,–
CSc1nc(N)c2ncn([C@@H]3O[C@H](COP(=O)(O)OP(=O)(O)O)[C@@H](O)[C@H]3O)c2n1,–,–,Activity (1321-N1): inactive
Nc1ncnc2c1ncn2[C@H]1[C@H](O)[C@H](O)[C@@]2(/C=C/P(=O)(O)O)C[C@H]12,13.88,inactive,–
Nc1ncnc2c1ncn2[C@H]1[C@H](O)[C@H](O)[C@@]2(CP(=O)(O)O)C[C@H]12,16.23,inactive,–

# — ChEMBL document CHEMBL1157658, “Structure-activity relationship of (N)-Methanocarba phosphonate analogues of 5'-AMP as cardioprotective agents acting through a cardiac P2X receptor” (J Med Chem, 2010)
